A short description of assay [1]: Concentration which gives 20% increase in the force contraction in ferret papillary muscle. In kind it is functional, Mustela putorius furo, Muscle tissue. The method, boiled down: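 Isolated ferret papillary muscle, force of contraction recorded over a dose-response range. C20 = concentration giving a 20% increase in contractile force. Single experiments reported individually; with three or more runs, mean and range given.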

Assay [2] is filed under the species Mustela putorius furo. The assay is described as follows: (§1) In vitro inotropy blocking studies in ferret papillary muscle in the presence of 10 uM cimetidine; B-Blocked. In kind it is functional, tissue-based. To be noted: Muscle tissue.
Assay [3] is filed under the species Mustela putorius furo. The assay is described as follows: In vitro inotropy blocking studies in ferret papillary muscle in the presence of 100 uM nadolol; B-Blocked. In kind it is functional, tissue-based. To be noted: Muscle tissue. In outline:
(§2)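 Ferret papillary muscle dose-response repeated in the presence of 100 μM nadolol. A rise of at least 1 order of magnitude in the measured C20 was scored as a blocked inotropic response.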

The species named for assay [4] is Mustela putorius furo. Put plainly: (§3) In vitro inotropy blocking studies in ferret papillary muscle in the presence of 100 uM nadolol; NB-Not Blocked. The settings on record: Muscle tissue. In kind it is functional, tissue-based. In outline:
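Ferret papillary muscle inotropic dose-response curves repeated in the presence of each antagonist (nadolol at 100 μM). A rise in C20 of at least one order of magnitude was scored as a blocked response.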

For assay [5], the species on record is Cavia porcellus. Put plainly: Chronotropic effect of histamine at 5 ug/mL in guinea pig atrium; NR-Not reached. In kind it is functional, Cardiac atrium.
The species named for assay [6] is Cavia porcellus. The assay is described as follows: Contractile response of histamine at 0.5 ug/mL in guinea pig ileum. In kind it is functional. In outline:
(§4)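 Isolated guinea pig ileum, H1 activity. Value is the concentration giving 50% of the contractile response of histamine at 0.5 μg/mL, taken from dose-response curves. Reported as mean ± SEM of three separate dose-response determinations. Response sensitivity checked with mepyramine.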

In assay [7] the test system is Cavia porcellus. Put plainly: In vivo percent change in air way overflow in guinea pig was determined at a dose of 10 mg/kg/hr. In kind it is functional.
Assay [8] relates to Cavia porcellus. Put plainly: In vivo percent change in heart rate in guinea pig was determined at a dose of 10 mg/kg/hr. In kind it is functional. The method, boiled down: (§5)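 Pentobarbital-anesthetized guinea pigs with stomach ligated to contain gastric fluid. After 30 min stabilization, blood pressure, heart rate, LVEDP and LV dP/dtmax were recorded at 1-min intervals. Compound given by iv infusion for 60 min, then monitored 10 min more. Gastric contents were titrated against 0.1 N NaOH. Value is the average maximum % change from control in the 10 min after infusion, mean ± SEM.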

The test system of assay [9] is Cavia porcellus. The assay is described as follows: In vivo percent change in mean arterial pressure in guinea pig was determined at a dose of 10 mg/kg/hr. In kind it is functional, Artery. In outline:
as §5

The test system of assay [10] is Cavia porcellus. The assay is described as follows: In vivo percent change in total acid secretion in guinea pig was determined at a dose of 10 mg/kg/hr. In kind it is functional. The method, boiled down: as §5
For the next assay, the system named is Rattus norvegicus. The assay is described as follows: In vivo effect on gastric acid secretion in rat was determined after subcutaneous administration. In kind it is functional. The settings on record: Stomach, sc. The method, boiled down:
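Rats, subcutaneous dosing, gastric acid secretion measured by the method of Hagiwara and co-workers. ED50 = dose giving a 50% increase in acid secretion over control. Mean ± SEM of three separate dose-response determinations.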

Assay [11] is described as follows: dP/dt value of the compound. In kind it is functional. Set-up: unit not given here.
For assay [12], the species on record is Cavia porcellus. Put plainly: In vitro chronotropic effect of histamine at 5 ug/mL in guinea pig atrium. In kind it is functional. To be noted: Cardiac atrium. In outline:
(§6)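 Spontaneously beating guinea pig right atria. Value is the concentration giving 50% of the chronotropic effect of histamine at 5 μg/mL, taken from dose-response curves. Reported as mean ± SEM of three separate dose-response determinations. Response sensitivity checked with cimetidine.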

The species named for assay [13] is Cavia porcellus. The assay is described as follows: In vitro contractile response of histamine at 0.5 ug/mL in guinea pig ileum. In kind it is functional. The method, boiled down:
as §4

For assay [14], the system named is Cavia porcellus. The assay is described as follows: In vivo percent change in airway overflow in guinea pig was determined at a dose of 1 mg/kg/h. In kind it is functional.
Assay [15] relates to Cavia porcellus. Put plainly: In vivo percent change in heart rate in guinea pig was determined at a dose of 1 mg/kg/h. In kind it is functional.
Assay [16] deals with Cavia porcellus. Put plainly: In vivo percent change in mean arterial pressure in guinea pig was determined at a dose of 1 mg/kg/h. In kind it is functional, Artery.
In assay [17] the test system is Cavia porcellus. Put plainly: In vivo percent change in total acid secretion in guinea pig was determined at a dose of 1 mg/kg/h. In kind it is functional.
The species entered for assay [18] is Mustela putorius furo. Put plainly: In vitro inotropy blocking studies in ferret papillary muscle in the presence of 100 uM nadolol; Blocked. In kind it is functional, tissue-based. The settings on record: Muscle tissue. The method, boiled down: as §2
The species named for assay [19] is Mustela putorius furo. The assay is described as follows: In vitro inotropy blocking studies in ferret papillary muscle in the presence of 10 uM cimetidine; NB-Not Blocked. In kind it is functional, tissue-based. The settings on record: Muscle tissue. The method, boiled down:
(§7)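 Ferret papillary muscle dose-response repeated in the presence of antagonist (cimetidine). A rise of at least 1 order of magnitude in the measured C20 was scored as a blocked inotropic response.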

The species named for assay [20] is Mustela putorius furo. The assay is described as §1. In kind it is functional, tissue-based. To be noted: Muscle tissue. In outline: as §7
The source holds these as a separate data set.

Assay [21] is filed under the species Mustela putorius furo. The description is as §3. The settings on record: Muscle tissue. In kind it is functional, tissue-based. The method, boiled down: as §2
The source holds these as a separate data set.

The nature of assay [22]: Concentration of compound which gives 20% increase in the force contraction in ferret papillary muscle. In kind it is functional, Mustela putorius furo, Muscle tissue. In outline:
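Ferret papillary muscle force of contraction. C20 is the concentration giving a 20% increase in force. Values come from individual experiments; where three or more runs were done, the mean and range are given. NR means not reached.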

The species entered for assay [23] is Cavia porcellus. The assay is described as follows: Chronotropic effect of histamine at 5 ug/mL in guinea pig atrium. In kind it is functional, Cardiac atrium. The settings on record: Cavia porcellus, Cardiac atrium; read-out: EC50. In outline: as §6
For assay [24], the system named is Cavia porcellus. The assay is described as follows: In vivo percent change airway overflow in guinea pig was determined at a dose of 75 mg/kg/h. In kind it is functional.
The subject of assay [25] is Cavia porcellus. Put plainly: In vivo percent change in heart rate in guinea pig was determined at a dose of 75 mg/kg/h. In kind it is functional. The method, boiled down:
as §5

For assay [26], the system named is Cavia porcellus. The assay is described as follows: In vivo percent change in mean arterial pressure in guinea pig was determined at a dose of 75 mg/kg/h. In kind it is functional, Artery. The method, boiled down: as §5
Assay [27] deals with Cavia porcellus. Put plainly: In vivo percent change total acid secretion in guinea pig was determined at a dose of 75 mg/kg/h. In kind it is functional. In outline:
as §5

Assay [28] is described as follows: dp/dt value of the compound. In kind it is functional. In outline:
as §5

Values joined by “and” are separate entries in the source; they are usually repeats but may differ in a detail not shown here. Equal values may be shown once. Where only a bound is given, the exact number is not on record here.

In turn, `c1coc(CNCCCc2c[nH]cn2)c1` registered a C20 in assay [1] of 33 uM l-1.
With `O=C(c1ccccc1)N1CCC(NCCc2c[nH]cn2)CC1`, the C20 in [1] is reported as >27 uM l-1.
Regarding `c1ccc2c3c(ccc2c1)C(NCCc1c[nH]cn1)CCC3` (stereo not drawn), the C20 in assay [1] is >10 uM l-1.
In the case of `CCN(CCc1c[nH]cn1)C(C)CCc1ccc(O)cc1` (stereo not drawn), the Activity entry in the assay listed under Mustela putorius furo [2] and in the assay filed under Mustela putorius furo [3] was “Blocked” throughout. Besides, in assay [1], the C20 was 4 uM l-1 and 6 uM l-1.
As to `CN(CCc1c[nH]cn1)Cc1ccco1`, the Activity entry in the assay listed under Mustela putorius furo [2] is “Blocked”; in the assay filed under Mustela putorius furo [4], “Not blocked”. Further, the C20 in assay [1] was found to be 6.7 uM l-1. For the same compound, the EC50 result in the assay filed under Cavia porcellus [5] is on record as “Not reached”; in the assay filed under Cavia porcellus [6], 165 uM l-1. In addition, the Change in the assay on Cavia porcellus [7] is on record as 51%; with Cavia porcellus [8] it was -8%; in the assay with Cavia porcellus [9], -22%; with Cavia porcellus [10], 221%. This compound also returned an ED50 in the assay with Rattus norvegicus of 15.3 mg/kg. The dP/dt in [11] is -6.
Turning to `Cc1[nH]cnc1CCNCCNC(=O)c1ccccc1`, in assay [1], the C20 was 27 uM l-1.
As to `CN(C)CCCSC(=N)N` [DIMAPRIT], the Activity entry is “Blocked” in the assay filed under Mustela putorius furo [2] and “Not blocked” in the assay filed under Mustela putorius furo [4]. Further, the results for the EC50 in the assay filed under Cavia porcellus [12] and in the assay filed under Cavia porcellus [13] were 4.6 µM and 10.4 µM, respectively. The Change was 11% in the assay with Cavia porcellus [14], 19% in the assay with Cavia porcellus [15], -25% with Cavia porcellus [16] and 91% in the assay on Cavia porcellus [17]. Further, the ED50 in the assay on Rattus norvegicus is 3.1 mg/kg. The compound also gave a dP/dt in assay [11] of 93.
For `C(=C\c1ccccc1)/CCNCCc1c[nH]cn1`, the Activity entry in the assay filed under Mustela putorius furo [18] is reported as “Blocked”. The C20 in assay [1] was 14 uM l-1 and 21 uM l-1.
`CC(CCc1ccc(O)cc1)NCCc1c[nH]cn1` (stereo not drawn): the Activity result in the assay listed under Mustela putorius furo [19] was “Not blocked”; in the assay filed under Mustela putorius furo [3], “Blocked”. The C20 in assay [1] was 2 uM l-1 and 5 uM l-1.
As for `CCCCCCCNCCc1c[nH]cn1`, the Activity entry in the assay filed under Mustela putorius furo [20] was “Blocked”; in the assay filed under Mustela putorius furo [21] it was “Not blocked”. Also, the C20 in assay [22] was found to be 1 uM l-1. Besides, the EC50 in the assay listed under Cavia porcellus [23] amounted to 71 µM; in the assay listed under Cavia porcellus [6] (Cavia porcellus, Ileum, read-out: EC50), 7.88 µM. In addition, the Change with Cavia porcellus [24] was found to be 150%; in the assay on Cavia porcellus [25], 14%; in the assay on Cavia porcellus [26] it was 15%; in the assay on Cavia porcellus [27], 220%. Also, the ED50 in the assay on Rattus norvegicus worked out at 10.7 mg/kg. In assay [28], this compound came in with a dP/dt of 155.
With `COc1ccc(CCNCCc2c[nH]cn2)cc1OC`, the Activity entry in the assay filed under Mustela putorius furo [2] and in the assay filed under Mustela putorius furo [3] was “Blocked” in each case.
In the case of `Cc1[nH]cnc1CCNCCNC(=O)N1CCOCC1`, the C20 in assay [1] was >90 uM l-1.
For the compound `CC(=O)NCCNCCc1c[nH]cn1`, the C20 in assay [1] was 46 uM l-1 and 85 uM l-1.

As a reminder, the ED50 is the midpoint of the dose-response relation.

The record behind these values is ChEMBL document CHEMBL1125114, “Cardiotonic agents. 6. Histamine analogues as potential cardiovascular selective H2 agonists” (J Med Chem, 1990).
